SR-BI uptake up = enhances SR-BI lipid uptake from DiI-HDL. CHO ldlA[mSR-BI] cells, DiI-HDL uptake fluorescence, 3 h; 100 = double the neutral-control signal. activation, % at 12.5 µM. actives 0.096% (n = 320,000). AID 504775;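 active = mean replicate activation of at least 60% and every replicate at or above 60%; inconclusive = mean or all-replicate condition met, but not both; inactive = mean below 60% and not all replicates reaching 60%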;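 also: 0% = median plate neutral-control signal and 100% = twice that signal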
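System: CHO ldlA[mSR-BI] cells / Medium: HEPES-buffered (25 mM, pH 7.4) F12 plus 0.5% BSA / Probe or stimulus: labelled HDL, 10 µg/mL / Doses: single compound concentration, delivered by pin transfer / Schedule: 3 h, 37 °C / Measured by: DiI fluorescence, bottom read / Measure: cell-associated DiI fluorescence as measure of HDL uptake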
SR-BI DiI inh = inhibitors of mouse SR-BI mediated HDL lipid uptake. Q61009. actives 0.96% (n = 320,000). inhibition, % at 12.5 µM. AID 488896. ldlA[mSR-BI] CHO cells, DiI-HDL uptake fluorescence, 3 h;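 active = mean replicate inhibition of at least 70% and a set share of replicates each scoring 70 or more; inconclusive = meets just one of the two criteria; inactive = fails both criteria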;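 also: 0% = median of neutral control wells and 100% = median of positive control wells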
Target sequence (Q61009 whole entry, looked up): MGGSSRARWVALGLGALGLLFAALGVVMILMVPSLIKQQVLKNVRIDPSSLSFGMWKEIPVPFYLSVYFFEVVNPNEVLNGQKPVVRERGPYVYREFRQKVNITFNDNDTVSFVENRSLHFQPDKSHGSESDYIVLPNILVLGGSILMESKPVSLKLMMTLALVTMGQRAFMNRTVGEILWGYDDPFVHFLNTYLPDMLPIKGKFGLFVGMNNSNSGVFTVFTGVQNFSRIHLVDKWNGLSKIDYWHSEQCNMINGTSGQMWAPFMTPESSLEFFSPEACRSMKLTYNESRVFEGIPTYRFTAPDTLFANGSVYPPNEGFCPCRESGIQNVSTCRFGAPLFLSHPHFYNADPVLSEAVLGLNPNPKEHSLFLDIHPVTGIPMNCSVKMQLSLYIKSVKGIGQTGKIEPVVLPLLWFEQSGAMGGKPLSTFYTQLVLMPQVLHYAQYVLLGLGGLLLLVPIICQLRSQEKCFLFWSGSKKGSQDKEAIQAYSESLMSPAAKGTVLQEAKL
MITF TRPM1 HTS = MITF TRPM1 promoter activation in melanoma cells | SK-MEL-5 TRPM1-promoter luciferase, 24 h; % of positive control, neutral wells = 0 | activation, % at 12.5 µM | actives 0.75% (n = 300,000);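 active = mean activation of at least 80% with every replicate also reaching 80%; inconclusive = mean reaches 80% but some replicate falls short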;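 also: 0% = neutral control wells and 100% = parthenolide positive control wells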
HSF1 activator = increases HSF-1 driven luciferase reporter signal; NIH3T3-HGL HSF-1 luciferase reporter, MG132, 8 h; 100% = twice DMSO control signal; activation, % at 9 µM; actives 1.7% (n = 300,000); AID 504408;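 active = mean replicate activation of at least 50% with a set share of replicates each reaching 50%; inconclusive = only one of those two conditions met; inactive = mean below 50% and too few replicates reaching it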;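 also: 0% = median of the neutral control wells and 100% = twice that signal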
Wnt bcat act = Wnt/beta-catenin pathway activation; Wnt/beta-catenin reporter cell assay, activator, plate reader; activation, % at 9.35 µM; AID 743398; actives 1.2% (n = 300,000); in the data active = activation above about 30%, passing the limit was not always enough; inconclusive = no clear call, values can overlap the other calls;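 also: 0% = neutral control wells and 100% = positive control wells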
Numbers without * were called inactive; ? = inconclusive; . = not tested or not shown; ! = a repeat was not active. Sampled rows, rich in hits. Any-hit rate of the full collection: about 3.6%.

SMILES	SR-BI uptake up	SR-BI DiI inh	MITF TRPM1 HTS	HSF1 activator	Wnt bcat act
COc1cc(C(=O)Nc2ccc(NC(=O)C3CC3)nc2)cc(OC)c1OC	-29	29	2	-5	61*
CC1=C(C(=O)N2CCCCCC2)CC(CC(=O)NC2CC2)C(=O)N1Cc1ccccc1 (stereo not given)	.	.	.	.	-1
COc1cc(NC(=O)c2ccccc2Cl)ccc1NC(=O)c1ccco1	-81	81*	92*	71*	17
O=c1nc2n(CCO)c3ccccc3cc-2c(=O)[nH]1	4	-4	-1	.	-2
COc1ccc(CCNCc2ccccc2N2CCCC2)cc1	21	-21	5	-7	1
COCCNC(=O)C1(C)CCN(C(=O)c2ccc3ccccc3n2)C1 (stereo not given)	.	.	.	.	-4
Cn1cnnc1Sc1ccc(/C=C/C(=O)c2ccc(O)cc2)cc1[N+](=O)[O-]	-22	22	-2	58*	16
COc1ccc(/C=C/C(=O)C(C(N)=O)=C2SCCS2)cc1	24	-24	35	48	3
CCOc1cccc(NC(=O)C2CC(=O)N(C)C(=Nc3ccccc3)S2)c1 (stereo not given)	-75	75*	-9	-6	.
COc1cc2c(cc1NC(=O)c1cccc(S(=O)(=O)N(C)C)c1)oc1ccccc12	-36	36	21	45	41*
Clc1ccc(-c2nnc(SCc3nc4ccccc4[nH]3)o2)c(Cl)c1	4	-4	-13	75*	0
CCCCNC(=O)C1(C)CCN1C(=O)c1cc(C)n(C(C)(C)C)n1 (stereo not given)	.	.	.	.	-1
CC(C)c1ccc(/C=C/C(=O)Nc2nncs2)cc1	.	.	-2	41	22
O=c1c2ccccc2nnn1CSc1ccccc1	1	-1	54	86*	.
COC(=O)CCC(=O)COc1ccc(OC)cc1C#N	23	-23	114*	52*	.
O=C(COc1ccccc1)NC1CCCCC1	13	-13	16	-1	5
CC(=O)N1CCc2cc(S(=O)(=O)NC(Cc3ccccc3)C(=O)NC3CCCCCC3)ccc21 (stereo not given)	-10	10	0	54*	.
COc1cc2c(cc1OC)CN(c1ccc3ccccc3n1)CC2	-76	76*	53	15	7
O=C(Nc1nnc(C2CC2)s1)c1ccc(Cl)nc1	21	-21	46	.	34*
COc1ccc(C(=O)/C=C/c2ccc(OC)c(Cn3nnc4ccccc43)c2)cc1	-1	1	-24	80*	-7
Cc1cccc(NC(=S)N(CCN(C)C)C(C)c2cccnc2)c1 (stereo not given)	-7	7	1	60*	-1
Cc1cc(C(=O)NC2CCCCCCC2)ccc1[N+](=O)[O-]	1	-1	.	16	48*
CC(C)(C)NC(=O)C(CCc1ccccc1)n1c(=O)c(-c2cc3ccccc3[nH]2)nc2ccccc21 (stereo not given)	.	.	.	.	-3
COc1ccc(NC(=S)NNC(=O)COc2ccc(Cl)cc2Cl)cc1	-17	17	-5	19	.
O=C([C@H]1O[C@@H](n2ccc(=O)[nH]c2=O)[C@H](O)[C@@H]1O)N1CCC(F)(F)CC1	.	.	.	.	-5
SMILES	SR-BI uptake up	SR-BI DiI inh	MITF TRPM1 HTS	HSF1 activator	Wnt bcat act
O=C(C(=O)N1CCC(CNS(=O)(=O)c2cccc(C(F)(F)F)c2)CC1)c1cc2ccccc2o1	.	.	.	.	-3
CCOC(=O)C1CCN(C(=O)Nc2ccc(Cl)cc2Cl)CC1	-80	80*	11	2	.
O=C(NCc1c(Cl)cccc1Cl)c1[nH]c(C(F)(F)F)nc1-c1ccccc1	.	.	.	.	-2
COc1cc2[nH]c(=O)c(C(=O)NCc3ccc(C)cc3)c(O)c2cc1OC	.	.	.	.	-5
Cc1nnc(SCC(=O)c2ccc(Cl)cc2)n(N)c1=O	-5	5	14	.	43*
COc1cc2ccccc2cc1C(=O)Nc1ccccc1N1CCCC1	-49	49	-11	-20	0
O=C(NCc1ccccc1)c1noc2c1CCCC2	-7	7	10	10	.
Cc1cc(Cl)c(C)c(S(=O)(=O)N2CCN(CC(=O)N3CCOCC3)CC2)c1Cl	-54	54	-3	.	-3
CCC(C)NC(=O)Cc1c(OC)ccc2cc(Br)ccc12 (stereo not given)	.	.	-5	62*	1
CCCC(=O)Nc1nc(C)c(-c2csc(Nc3ccc(Cl)cc3)n2)s1	-63	63	-20	-13	-5
COc1ccc(C(=O)Nc2ccc(N3CCCC3)cc2)cc1OC	-74	74*	63	3	0
COc1cc2c(cc1OC)CN(c1ccc(C(F)(F)F)cn1)CC2	.	.	37	102*	4
O=C(Nc1ccc(NC(=O)C2CCCCC2)cn1)c1ccco1	7	-7	-12	26	.
COc1ccc(Br)cc1/C=C/C(=O)Nc1c(C)cccc1C	-62	62	-14	-3	.
O=C(COc1ccc(/C=N/NC(=O)c2cc3ccccc3o2)cc1Cl)Nc1ccccc1	-75	75*	-95	23	.
COCCNC(=O)c1cc2c(c(-c3cccc(C#Cc4ccc(OC)c(OC)c4)c3)n1)[C@@H](CCO)N(S(=O)C(C)(C)C)C2 (stereo not given in full)	.	.	.	.	-3
C/C(=N\Nc1ccccn1)c1ccc(N2CCOCC2)cc1	21	-21	58	7	29
CN1C(=O)c2ccc(N3CCCC3)cc2C1=O	-14	14	17	6	.
COc1ccc(-c2cc(NC=O)c3ncc(-c4cnn(C)c4)n3c2)cc1	.	.	.	.	-1
CCOC1CCCc2oc(-c3ccc(OC)cc3)c(C(=O)NCCCCO)c21 (stereo not given)	.	.	.	.	0
CC(C)(C)c1ccc(NC(=O)c2cc(C3CCCN(C(=O)CCc4ccccc4)C3)on2)cc1 (stereo not given)	.	.	.	.	-1
CSc1sc(C(=O)NN)c2c1C1(CCC2)SCCS1	-107	107*	.	0	0
CN(c1ccccc1)c1ccc(/C=C(\CCC(=O)O)c2nc3ccccc3s2)cc1[N+](=O)[O-]	2	-2	-1	57*	.
Cc1nc(-c2ccc(NC(=O)Cc3ccccc3)cc2)cs1	6	-6	65	57*	4
Cc1ccc(NC(=S)Nc2cccc3cnccc23)cc1C	-75	75*	11	34	-1
C[C@@H]1CN([C@@H](C)CO)C(=O)CCCn2cc(nn2)CO[C@H]1CN(C)C(=O)Nc1ccc(C(F)(F)F)cc1	.	.	.	.	0
Cc1ccccc1CN1[C@@H](C)[C@H](c2ccccc2)Oc2cccc(N3CCCC3)c2S1(=O)=O	.	.	.	.	-4
CN(c1ccc(C(=O)NCCSC(C)(C)C)cc1)S(=O)(=O)c1ccccc1	-45	45	7	16	44*

Screening data from PubChem.
